{"source": "paper PMC3332339", "about": "(European Journal of Clinical Pharmacology, 2012)", "key": {"[1]": {"test_system": "factor Xa inhibition and thrombin inhibition", "test": "Prothrombinase-induced clotting time", "type": "in vivo, human", "conditions": "for PiCT AUEC0–48, ratio of adjusted test/reference gMean (90% CI) / PiCT ERmax, ratio of adjusted test/reference gMean (90% CI): after enoxaparin vs alone", "how_it_was_run": "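Healthy-adult crossover: oral prodrug 220 mg alone, or 24 h after 3 daily s.c. LMWH 40 mg doses. Platelet-poor plasma incubated with phospholipid/Russell's viper venom activator, 3 min at 37°C; factor Xa added, recalcified with reagent containing 25 mM CaCl2, clotting time read. Daily 142 ng/mL quality-control standard run at start, middle and end. AUEC0–48 and ERmax versus baseline; geometric mean ratios with 90% CI.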"}, "[2]": {"test_system": "intrinsic pathway of the coagulation cascade", "test": "Activated partial thromboplastin time", "type": "in vivo, human", "conditions": "for aPTT AUEC0–48, gMean / aPTT ERmax, gMean / aPTT Ebase (baseline effect), gMean: n = 23", "how_it_was_run": "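Crossover in healthy adults (18–55 y) with 5-day washout: oral thrombin-inhibitor prodrug 220 mg alone, or 24 h after 3 daily s.c. LMWH 40 mg doses. Plasma sampled over 48 h. Equal volumes of plasma and kaolin–cephalin reagent, 3 min at 37°C with stirring, recalcified with 0.025 M CaCl2, then time to fibrin clot on a coagulometer. Geometric mean test/reference ratios with 90% CI.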"}, "[3]": {"test_system": "thrombin (meizothrombin generated from prothrombin by ecarin)", "test": "Ecarin clotting time", "type": "in vivo, human"}, "human α-thrombin": {"test_system": "human α-thrombin", "test": "Diluted thrombin time", "type": "in vivo", "conditions": "for dTT (HEMOCLOT) AUEC0–48, gMean / dTT (HEMOCLOT) ERmax, gMean / dTT (HEMOCLOT) Ebase (baseline effect), gMean: n = 23", "how_it_was_run": "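Healthy-adult crossover (oral prodrug 220 mg alone or after 3 days of s.c. LMWH 40 mg), plasma sampled over 48 h. Plasma diluted in 0.9% NaCl, mixed with normal pooled human plasma, 2 min at 37°C; clotting started with a fixed amount of purified human α-thrombin and time to clot recorded in seconds. Quantitative range 50–500 ng/mL. AUEC0–48 and ERmax; geometric mean ratios with 90% CI.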"}, "Safety and tolerability": {"test": "Safety and tolerability", "type": "in vivo, human", "conditions": "for Tolerability (global assessment): Phase I, healthy subjects", "how_it_was_run": "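Open-label single-center crossover in healthy men and women: oral prodrug 220 mg alone, or after 3 daily s.c. LMWH 40 mg doses. Assessed by adverse events, physical examination, blood pressure, pulse, 12-lead ECG, hematology, clinical chemistry, urinalysis, local tolerability and investigator global assessment. Follow-up on days 1–3, with end-of-study examination within 7 days.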"}, "[4]": {"test": "Dabigatran plasma pharmacokinetics", "type": "in vivo, human", "conditions": "for AUC(0-inf) / Cmax: both, human, plasma", "how_it_was_run": "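Crossover in healthy adults: 220 mg oral prodrug alone, or 24 h after 3 daily s.c. LMWH 40 mg doses, with 5-day washout. Plasma taken to 48 h post-dose. Free drug: plasma buffered with 0.2 M ammonium formate pH 3.5 plus [13C6] internal standard. Total drug: alkaline cleavage with NaOH, 2 h at 37°C, then HCl. Validated HPLC-MS/MS, calibrated 1.00–400 ng/mL. Geometric mean ratios with 90% CI.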"}, "[5]": {"conditions": "pharmacologically equipotent glucuronide; cited from earlier work"}, "factor Xa/IIa": {"test_system": "factor Xa/IIa", "conditions": "cited from earlier work"}, "[6]": {"conditions": "dabigatran etexilate 220 mg after enoxaparin, n = 21"}, "[7]": {"conditions": "dabigatran etexilate 220 mg alone, n = 23"}, "[8]": {"conditions": "dabigatran etexilate dosed 24 h after enoxaparin"}, "[9]": {"conditions": "dabigatran etexilate 220 mg after enoxaparin"}, "[10]": {"conditions": "dabigatran etexilate 220 mg alone"}, "[11]": {"conditions": "dabigatran etexilate 220 mg after enoxaparin, n = 23"}, "[12]": {"conditions": "dabigatran etexilate 220 mg after enoxaparin vs alone, adjusted gMean ratio"}, "[13]": {"conditions": "enoxaparin pre-treatment before dabigatran etexilate 220 mg"}}, "note": "Marks after values point to notes of the source that are not given here.", "data": [{"compound": "CCCCCCOC(=O)NC(=N)c1ccc(NCc2nc3cc(C(=O)N(CCC(=O)OCC)c4ccccn4)ccc3n2C)cc1", "note": "[Dabigatran etexilate]", "values": [{"measurement": "PiCT AUEC0–48, ratio of adjusted test/reference gMean (90% CI)", "setting": "[1]", "result": "163.7 (114.3–234.3) %"}, {"measurement": "PiCT ERmax, ratio of adjusted test/reference gMean (90% CI)", "setting": "[1]", "result": "115.2 (101.8–130.4) %"}, {"measurement": "PiCT AUEC0–48, ratio of adjusted test/reference gMean (90% CI)", "setting": "[1]; listed as dabigatran etexilate", "result": 163.7, "unit": "%"}, {"measurement": "PiCT ERmax, ratio of adjusted test/reference gMean (90% CI)", "setting": "[1]; listed as dabigatran etexilate", "result": 115.2, "unit": "%"}, {"measurement": "PiCT AUEC0–48, gMean", "setting": "[1]; [6]", "result": "23.8^c h"}, {"measurement": "PiCT ERmax (maximum effect ratio to baseline), gMean", "setting": "[1]; [6]", "result": "2.92^c"}, {"measurement": "PiCT Ebase (baseline effect), gMean", "setting": "[1]; [6]", "result": "34.7^c s"}, {"measurement": "PiCT AUEC0–48, gMean", "setting": "[1]; [7]", "result": 14.6, "unit": "h"}, {"measurement": "PiCT ERmax (maximum effect ratio to baseline), gMean", "setting": "[1]; [7]", "result": 2.53}, {"measurement": "PiCT Ebase (baseline effect), gMean", "setting": "[1]; [7]", "result": 28.4, "unit": "s"}, {"measurement": "Increase of PiCT ERmax compared with dabigatran etexilate alone", "setting": "[1]; [8]", "result": "approximately 15%"}, {"measurement": "PiCT time to peak", "setting": "[1]; similar in both treatment regimens (alone and 24 h after enoxaparin)", "result": 3, "unit": "h"}, {"measurement": "aPTT AUEC0–48, ratio of adjusted test/reference gMean (90% CI)", "setting": "[2]; after enoxaparin vs alone", "result": "114.2 (75.1–173.5) %"}, {"measurement": "aPTT ERmax, ratio of adjusted test/reference gMean (90% CI)", "setting": "[2]; after enoxaparin vs alone", "result": "84.9 (70.3–102.5) %"}, {"measurement": "aPTT AUEC0–48, gMean", "setting": "[2]; [9]", "result": 6.56, "unit": "h"}, {"measurement": "aPTT ERmax, gMean", "setting": "[2]; [9]", "result": 2.07}, {"measurement": "aPTT Ebase (baseline effect), gMean", "setting": "[2]; [9]", "result": 39.3, "unit": "s"}, {"measurement": "aPTT AUEC0–48, gMean", "setting": "[2]; [10]", "result": 5.65, "unit": "h"}, {"measurement": "aPTT ERmax, gMean", "setting": "[2]; [10]", "result": 2.40}, {"measurement": "aPTT Ebase (baseline effect), gMean", "setting": "[2]; [10]", "result": 39.1, "unit": "s"}, {"measurement": "ECT AUEC0–48, ratio of adjusted test/reference gMean (90% CI)", "setting": "[3]; after enoxaparin vs alone", "result": "99.2 (67.8–145.0) %"}, {"measurement": "ECT ERmax, ratio of adjusted test/reference gMean (90% CI)", "setting": "[3]; after enoxaparin vs alone", "result": "91.0 (80.0–103.5) %"}, {"measurement": "ECT Ebase (baseline effect), gMean", "setting": "[3]; dabigatran etexilate 220 mg after enoxaparin, n = 22", "result": "32.6^d s"}, {"measurement": "ECT AUEC0–48, gMean", "setting": "[3]; [11]", "result": 7.30, "unit": "h"}, {"measurement": "ECT ERmax, gMean", "setting": "[3]; [11]", "result": 2.05}, {"measurement": "ECT AUEC0–48, gMean", "setting": "[3]; [7]", "result": 7.28, "unit": "h"}, {"measurement": "ECT ERmax, gMean", "setting": "[3]; [7]", "result": 2.25}, {"measurement": "ECT Ebase (baseline effect), gMean", "setting": "[3]; [7]", "result": 33.1, "unit": "s"}, {"measurement": "dTT (HEMOCLOT) AUEC0–48, ratio of adjusted test/reference gMean (90% CI)", "setting": "human α-thrombin; after enoxaparin vs alone", "result": "88.4 (66.8–116.9) %"}, {"measurement": "dTT (HEMOCLOT) ERmax, ratio of adjusted test/reference gMean (90% CI)", "setting": "human α-thrombin; after enoxaparin vs alone", "result": "95.0 (87.4–103.2) %"}, {"measurement": "dTT (HEMOCLOT) AUEC0–48, gMean", "setting": "human α-thrombin; [9]", "result": 3.61, "unit": "h"}, {"measurement": "dTT (HEMOCLOT) ERmax, gMean", "setting": "human α-thrombin; [9]", "result": 1.55}, {"measurement": "dTT (HEMOCLOT) Ebase (baseline effect), gMean", "setting": "human α-thrombin; [9]", "result": 31.0, "unit": "s"}, {"measurement": "dTT (HEMOCLOT) AUEC0–48, gMean", "setting": "human α-thrombin; [10]", "result": 4.01, "unit": "h"}, {"measurement": "dTT (HEMOCLOT) ERmax, gMean", "setting": "human α-thrombin; [10]", "result": 1.64}, {"measurement": "dTT (HEMOCLOT) Ebase (baseline effect), gMean", "setting": "human α-thrombin; [10]", "result": 31.7, "unit": "s"}, {"measurement": "Tolerability (global assessment)", "setting": "Safety and tolerability", "result": "well tolerated"}]}, {"compound": "[H]/N=C(/N)c1ccc(NCc2nc3cc(C(=O)N(CCC(=O)O)c4ccccn4)ccc3n2C)cc1", "note": "[dabigatran]", "values": [{"measurement": "Ratio of free to total dabigatran gMean AUC0-∞", "setting": "[4]; after enoxaparin", "result": 0.765}, {"measurement": "AUC(0-inf)", "setting": "[4]; oral", "result": 592, "unit": "ng·h/mL"}, {"measurement": "Cmax", "setting": "[4]; oral", "result": 78.4, "unit": "ng/mL"}, {"measurement": "AUC(0-inf)", "setting": "[4]; po, 220 mg", "result": 700, "unit": "ng·h/mL"}, {"measurement": "Cmax", "setting": "[4]; po, 220 mg", "result": 90.7, "unit": "ng/mL"}, {"measurement": "Ratio of free to total dabigatran gMean AUC0-∞", "setting": "[4]; dabigatran alone", "result": 0.760}, {"measurement": "AUC0-∞, ratio test/reference", "setting": "[4]; [12]", "result": 85, "unit": "%"}, {"measurement": "Cmax, ratio test/reference", "setting": "[4]; [12]", "result": 86, "unit": "%"}, {"measurement": "Increase of PiCT AUEC0–48 compared with dabigatran etexilate alone", "setting": "[1]; [8]", "result": 64, "unit": "%"}, {"measurement": "Increase of PiCT ERmax compared with dabigatran etexilate alone", "setting": "[1]; [8]", "result": "~15", "unit": "%"}, {"measurement": "Subjects with adverse events by actual treatment at onset", "setting": "Safety and tolerability; treatment at onset: dabigatran (three subjects of 23)", "result": 13.0, "unit": "%"}, {"measurement": "Subjects with adverse events by actual treatment at onset", "setting": "Safety and tolerability; treatment at onset: enoxaparin + dabigatran (three subjects of 23)", "result": 13.0, "unit": "%"}, {"measurement": "Glucuronide share of total dabigatran exposure in plasma", "setting": "[5]", "result": "approximately 20%"}]}, {"compound": "enoxaparin", "values": [{"measurement": "Effect of enoxaparin on ECT", "setting": "[3]; [13]", "result": "not meaningfully affected"}, {"measurement": "Effect of enoxaparin on dTT", "setting": "human α-thrombin; [13]", "result": "not meaningfully affected"}, {"measurement": "Tolerability (global assessment)", "setting": "Safety and tolerability", "result": "well tolerated"}, {"measurement": "Subjects with adverse events by actual treatment at onset", "setting": "Safety and tolerability; treatment at onset: enoxaparin (four subjects of 23)", "result": 17.4, "unit": "%"}, {"measurement": "Mean anti-factor Xa/IIa ratio", "setting": "factor Xa/IIa", "result": "14.0 ± 3.1"}]}]}
